Activity calls are given as the source filed them.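 The calls were made as follows: active = inhibitors whose fitted half-maximal dose is at most ten times the top tested dose; inconclusive = flat curve with 30 to 70% inhibition, or a poor fit; inactive = the rest.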

Tested on in the first assay: not listed separately
Put plainly: TRPM1 reporter luminescence decrease in melanoma cells – SK-MEL-5 cells, luciferase, dry powder samples, MITF project, dose response (AID 540348). As to conditions: SK-MEL-5 TRPM1 promoter luciferase reporter, 24 h; at 35 µM (top of the series). The procedure, abridged:
(§1)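 Material: SK-MEL-5 melanoma cells with stable TRPM1 promoter–luciferase reporter / Compound: dry-powder compound dose series / Timing: cells plated day before, 24 h compound exposure, 37 °C / Detection: Steady-Glo luminescence after 5 min at room temperature, 0.5 s per well / Medium: DMEM lacking phenol red, supplemented with 10% iFBS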
Turning to `CCN1CCCC1CNC(=O)c1ccc2c(c1)NC(=O)/C(=C\c1ccc(C)cc1)S2` (centres undefined), the activity change, negative = inhibition was -106% (inactive).
The same measure, in the same setting: the result for `CC1CN(C(=O)CCC(=O)NCCCN2CCC(Cc3ccccc3)CC2)c2cc(Cl)ccc2O1` (centres undefined) reads -105% (inactive); that for `N=c1n(CCN2CCCC2)c2ccccc2n1CC(O)c1ccc(Cl)c(Cl)c1` (centres undefined), -109% (inactive); that for `CC1=NNC(=O)/C1=C\c1cn(-c2ccccc2)nc1-c1ccc(F)cc1`, -106% (inactive).
Still for that read-out and setting: the result for `Cc1ccc(C(O)(c2ccc(C)c(C)c2)C2CN3CCC2CC3)cc1C` (centres undefined) reads -51% (inactive); that for `Cc1oc(-c2ccc(Cl)cc2)nc1CN1CCC(C(=O)NCCCN2CCCC(C)C2)CC1` (centres undefined), -104% (inactive).
Turning to `CCN(CC)CCNC(=O)c1c(C)n(-c2ccccc2)c2cc(Br)c(OC)cc12`, the activity change, negative = inhibition is -94.1% (inactive).
Regarding `Cc1[nH]c2ccccc2c1C(=O)CCl`, the activity change, negative = inhibition was -106% (inactive).

The next assay deals with SK-MEL-5 TRPM1 promoter luciferase reporter, 24 h. The assay is described as above.
Settings: not given
Summed up:
as §1
As usually defined, the AC50 is the concentration giving half of the maximal activity seen. Turning to `O=C(Nc1ccc(-c2nc3ncccc3o2)cc1)c1ccc([N+](=O)[O-])o1`, the AC50 was 8.55 µM.
Still for that read-out and setting: to `O=c1c(Cl)c2oc3ccccc3nc-2c2ccccc12` belongs 6.17 µM; to `CC1(C)CC(NC(=O)c2ccc(Cl)c(S(=O)(=O)N(Cc3ccccc3)c3ccccc3)c2)CC(C)(C)N1`, 6.34 µM; to `O=C(CNc1cccc2ccccc12)N/N=C/c1ccc([N+](=O)[O-])o1`, 2.42 µM.
The same measure, in the same setting: the result for `C=CCNC1=C(Cl)C(=O)c2ccccc2C1=O` reads 0.905 µM; that for `CC(C)C(CCNC1CCN(C)CC1)c1ccc(Cl)cc1` (centres undefined), 10.6 µM; that for `COc1ccc(S(=O)(=O)N(C(C)=O)c2ccc(OC(C)=O)c3ccccc23)cc1[N+](=O)[O-]`, 2.87 µM.
On the same count and under the same terms, the result for `CC1CCN(CC(CS(=O)(=O)c2ccc([N+](=O)[O-])cc2)N2CCC(C)CC2)CC1` (centres undefined) reads 5.58 µM.
With `Cc1cc(C(C)(C)C)cc(C)c1Cn1c2[n+](c3ccc(C(F)(F)F)cc31)CCCCC2`, the AC50 was 9.42 µM.
Still for that read-out and setting: to `CCN1c2ccccc2NC2N=C(OC)C(c3ccccc3)C21` (centres undefined) belongs 0.808 µM; to `CN(C)CCCNC(=O)/C(=C\c1ccc(-c2ccc(Br)cc2)o1)NC(=O)c1ccccc1`, 12.2 µM.
Same read-out and setting: the result for `Cc1ccc(C(C)C)c(OCc2nn(CC(=O)c3ccc(Cl)cc3)c3[n+]2CCCCC3)c1` reads 13.8 µM; that for `CCN1CCN(C2=C(NS(=O)(=O)c3ccc(Br)cc3)C(=O)c3ccccc3C2=O)CC1`, 2.09 µM; that for `Cc1nc2ccccc2n1/N=C/c1ccc([N+](=O)[O-])s1`, 2.88 µM.
The same measure, in the same setting: to `Cc1ccc(C(=O)N/N=C/c2ccc([N+](=O)[O-])s2)cc1` belongs 5.75 µM; to `COc1cc2c(cc1OC)C(c1ccccc1)N(C(=O)CCl)CC2` (centres undefined), 5.19 µM; to `O=C(Cn1ncc(Cl)c(Cl)c1=O)N1CCc2ccccc21`, 4.69 µM.
On to `COc1cc(/C=N/NC(N)=O)c(Br)cc1OCC(=O)Nc1ccccc1C`, for which the AC50 is 17.7 µM.
Same read-out and setting: to `CC1CCCCC1NC(=O)/C(C#N)=C/C=C/c1ccccc1[N+](=O)[O-]` (centres undefined) belongs 7.3 µM; to `O=C(COc1ccccc1)N/N=C/c1ccc([N+](=O)[O-])o1`, 2.6 µM.
Same read-out and setting: the result for `O=C(Nc1ccc(N2CCN(C(=O)c3ccccc3)CC2)cc1)c1ccc([N+](=O)[O-])o1` reads 9.85 µM.

The values above are taken from PubChem BioAssay AID540348 (Broad Institute, 2011).
